Results as given in ChEMBL document CHEMBL1125228, “A 3-D model for 5-HT1A-receptor agonists based on stereoselective methyl-substituted and conformationally restricted analogues of 8-hydroxy-2-(dipropylamino)tetralin” (J Med Chem, 1991).
“And” between values parts separate entries of the source, which are not always exact repeats. Equal entries are not always repeated.

Columns and labels:
[1] = molecular target: T1, 5-hydroxytryptamine receptor 1A (Rattus norvegicus, UniProt P19327); experiment: Binding affinity at 5-hydroxytryptamine 1A receptor by the displacement of [3H]8-OH-DPAT in rat brain.; assay type: tissue-based
T1 sequence (P19327 whole entry): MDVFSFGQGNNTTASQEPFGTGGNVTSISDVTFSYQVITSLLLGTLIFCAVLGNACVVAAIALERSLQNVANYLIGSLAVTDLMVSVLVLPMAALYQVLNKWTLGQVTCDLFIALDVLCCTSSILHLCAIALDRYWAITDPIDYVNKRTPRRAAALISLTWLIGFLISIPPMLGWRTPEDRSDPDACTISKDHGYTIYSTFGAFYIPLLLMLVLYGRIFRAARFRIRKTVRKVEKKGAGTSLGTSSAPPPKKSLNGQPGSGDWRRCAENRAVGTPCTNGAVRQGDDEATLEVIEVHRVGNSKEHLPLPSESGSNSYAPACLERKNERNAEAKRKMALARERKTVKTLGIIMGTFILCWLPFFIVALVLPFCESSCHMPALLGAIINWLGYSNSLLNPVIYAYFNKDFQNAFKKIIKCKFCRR
Summary of the method: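 Rat brain membranes washed in 50 mM Tris-HCl pH 7.4, with a 37 °C 10 min incubation to remove endogenous 5-HT, used at 10 mg wet tissue/mL. Incubated 15 min at 37 °C with 1 nM [3H]-8-OH-DPAT, 3 mM CaCl2 and pargyline. Filtered and counted; 10 µM 5-HT defined nonspecific binding. IC50 from four-parameter logistic fit, converted to Ki by Cheng-Prusoff; mean ± SEM of N experiments.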

[2] = molecular target: Serotonin (5-HT) receptor (Rattus norvegicus) (UniProt P35563+P35365+P32305+P31388+Q9JJ16+P28564+P30994+Q62758+P08909+P14842+P30940+P35364+P19327+P28565); experiment: Dose corresponding to half-maximal decrease of 5-HTP formation in the limbic and striatal parts of rat brain; assay type: functional, tissue-based
Rattus norvegicus [3] = experiment: In vivo accumulation of 5-HT in striatum of rat brain at a dose of 63 umol/kg.; assay type: functional
Summary of the method: (§1)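 Hydrochlorides given sc in the neck (5 mL/kg) to rats, either untreated or reserpine-pretreated (5 mg/kg sc, 6 h before). Decarboxylase inhibitor NSD 1015 (100 mg/kg ip or 60 mg/kg sc) given 30 min later; rats decapitated after another 30 min. Striatum, limbic system, hemispheres and brain stem dissected on ice and homogenized in 0.1 M perchloric acid with α-methyl-DOPA internal standard. DOPA, DA, 5-HTP and 5-HT measured by ion-pair reversed-phase HPLC with electrochemical detection.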

Rattus norvegicus [4] = experiment: In vivo accumulation of 5-HTP in brain stem of rat brain at a dose of 63 umol/kg.; assay type: functional; summary of the method: as §1
Rattus norvegicus [5] = experiment: In vivo accumulation of DOPA in brain stem of rat brain at a dose of 63 umol/kg.; assay type: functional; summary of the method: as §1
[6] = molecular target: T2, Dopamine receptor (Rattus norvegicus) (UniProt P25115+P19020+P30729+P18901+P61169); experiment: In vivo accumulation of DOPA in limbic of rat brain at a dose of 63 umol/kg.; assay type: functional, organism-based
Summary of the method: (§2)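 Rats, reserpine-pretreated (5 mg/kg, i.e. 9 μmol/kg sc, 6 h before) or nonpretreated, given test hydrochloride sc in the neck (injection volume 5 mL/kg). Decarboxylase inhibitor NSD 1015 (100 mg/kg ip or 60 mg/kg sc) given 30 min later; decapitation after another 30 min. Brain dissected on ice into striatum, limbic system, hemispheres, brain stem. Homogenized in 0.1 M perchloric acid with α-methyl-DOPA internal standard; DOPA measured by ion-pair reversed-phase HPLC with electrochemical detection.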

Rattus norvegicus [7] = experiment: In vivo accumulation of 5-HTP in hemisphere of rat brain at a dose of 63 umol/kg.; assay type: functional; summary of the method: as §1
Rattus norvegicus [8] = experiment: In vivo accumulation of DOPA in hemisphere of rat brain at a dose of 63 umol/kg.; assay type: functional; summary of the method: as §2
Rattus norvegicus [9] = experiment: In vivo accumulation of DA in striatum of rat brain at a dose of 63 umol/kg.; assay type: functional; summary of the method: as §1
Rattus norvegicus [10] = experiment: In vivo accumulation of DOPA in striatum of rat brain at a dose of 63 umol/kg.; assay type: functional; summary of the method: as §2
Rattus norvegicus [11] = experiment: In vivo accumulation of 5-HTP in limbic of rat brain at a dose of 63 umol/kg.; assay type: functional; summary of the method: as §1
Rattus norvegicus [12] = experiment: In vivo accumulation of 5-HTP in striatum of rat brain at a dose of 63 umol/kg.; assay type: functional; summary of the method: as §1
Rattus norvegicus [13] = experiment: In vivo accumulation of 5-HT in limbic of rat brain at a dose of 63 umol/kg.; assay type: functional; summary of the method: as §1
[14] = molecular target: T2, Dopamine receptor (Rattus norvegicus); experiment: In vivo accumulation of DOPA in hemisphere of rat brain at a dose of 53 umol/kg.; assay type: functional, organism-based; summary of the method: as §2

Compound: CCCN(CCC)[C@@H]1CCc2cccc(O)c2[C@@H]1C
- Ki [1]: 2.08 nM

Compound: CCCN(CCC)C1CCc2cccc(O)c2C1C (racemic)
- Ki [1]: 2.84 nM

Compound: CCCN1CCC[C@H]2Cc3cccc(O)c3C[C@H]21
- Ki [1]: 151 nM

Compound: CCCN1CCC[C@@H]2Cc3cccc(O)c3C[C@@H]21 [listing 1 of 2 here]
- Ki [1]: > 10000 nM

Compound: CCCN(CCC)C1Cc2c(O)cccc2CC1(C)C (racemic)
- Ki [1]: > 10000 nM
- ED50 [2]: > 0.05 mg/kg

Compound: Oc1cccc2c1C[C@@H]1NCCC[C@@H]1C2
- Control (Rattus norvegicus [3]): 105%
- Control (Rattus norvegicus [4]): 101.7%
- Control (Rattus norvegicus [5]): 97.7%
- Control [6]: 75.3% and 73.5%
- Control (Rattus norvegicus [7]): 59.7%
- Control (Rattus norvegicus [8]): 70.4%
- Control (Rattus norvegicus [9]): 92.6%
- Control (Rattus norvegicus [10]): 88%
- Control (Rattus norvegicus [11]): 88.6%
- Control (Rattus norvegicus [12]): 102.7%
- Control (Rattus norvegicus [13]): 92.5%

Compound: Oc1cccc2c1C[C@H]1NCCC[C@H]1C2
- Control (Rattus norvegicus [3]): 100.5%
- Control (Rattus norvegicus [4]): 106.8%
- Control (Rattus norvegicus [5]): 94.9%
- Control [6]: 82.4% and 85.6%
- Control (Rattus norvegicus [7]): 101.4%
- Control (Rattus norvegicus [8]): 64.2%
- Control (Rattus norvegicus [9]): 92.4%
- Control (Rattus norvegicus [10]): 84%
- Control (Rattus norvegicus [11]): 92%
- Control (Rattus norvegicus [12]): 108.8%
- Control (Rattus norvegicus [13]): 89.4%

Compound: CCCN(CCC)[C@@H]1C[C@@H]1c1ccccc1O
- ED50 [2]: 0.04 mg/kg

Compound: CCCN(CCC)[C@@H]1C[C@@H]1c1cccc(O)c1
- ED50 [2]: > 0.05 mg/kg

Compound: CCCN1CCC[C@@H]2Cc3cccc(O)c3C[C@H]21 [listing 1 of 2 here]
- Ki [1]: 2810 nM

Compound: CCCN(CCC)[C@H]1Cc2c(O)cccc2C[C@@H]1C [listing 1 of 2 here]
- ED50 [2]: 0.005 mg/kg

Compound: CCCN(CCC)[C@@H]1Cc2c(O)cccc2C[C@@H]1C
- Ki [1]: 394 nM
- ED50 [2]: 0.02 mg/kg

Compound: CCCN1CCC[C@H]2c3c(O)cccc3CC[C@@H]21 [listing 1 of 2 here]
- Ki [1]: 3.87 nM

Compound: CCCN(CCC)[C@H]1Cc2c(O)cccc2C[C@@H]1C (racemic)
- Ki [1]: 104 nM

Compound: CCCN(CCC)[C@@H]1CCc2cccc(O)c2[C@H]1C (racemic)
- Ki [1]: 1040 nM
- ED50 [2]: > 0.05 mg/kg

Compound: CCCN1CCC[C@@H]2c3c(O)cccc3CC[C@H]21 [listing 1 of 2 here]
- Ki [1]: 32.3 nM

Compound: CCCN1CCC[C@@H]2Cc3cccc(O)c3C[C@@H]21 [listing 2 of 2 here]
- ED50 [2]: > 0.05 mg/kg
- Control [14]: 63%

Compound: CCCN1CCC[C@@H]2Cc3cccc(O)c3C[C@H]21 [listing 2 of 2 here]
- ED50 [2]: > 0.05 mg/kg
- Control [14]: 97.5%

Compound: CCCN(CCC)[C@H]1Cc2c(O)cccc2C[C@@H]1C [listing 2 of 2 here]
- Ki [1]: 49.6 nM

Compound: CCCN1CCC[C@@H]2c3c(O)cccc3CC[C@H]21 [listing 2 of 2 here]
- ED50 [2]: 0.0005 mg/kg
- Control [14]: 117%

Compound: Oc1cccc2c1C[C@@H]1NCCC[C@H]1C2
- Control (Rattus norvegicus [3]): 116%
- Control (Rattus norvegicus [4]): 115.8%
- Control (Rattus norvegicus [5]): 90.3%
- Control [6]: 85.7% and 95.5%
- Control (Rattus norvegicus [7]): 107.8%
- Control (Rattus norvegicus [8]): 85.2%
- Control (Rattus norvegicus [9]): 97.4%
- Control (Rattus norvegicus [10]): 85.3%
- Control (Rattus norvegicus [11]): 104.6%
- Control (Rattus norvegicus [12]): 116.8%
- Control (Rattus norvegicus [13]): 109.6%

Compound: CCCN(CCC)[C@H]1CCc2cccc(O)c2[C@H]1C
- Ki [1]: 2920 nM
- ED50 [2]: > 0.05 mg/kg

Compound: CCCN(CCC)[C@H]1Cc2c(O)cccc2C[C@H]1C [listing 1 of 2 here]
- ED50 [2]: > 0.05 mg/kg

Compound: CCCN(CCC)[C@H]1Cc2c(O)cccc2C[C@H]1C (racemic)
- Ki [1]: 656 nM

Compound: CCCN(CCC)[C@@H]1Cc2c(O)cccc2C[C@H]1C
- Ki [1]: 1390 nM
- ED50 [2]: > 0.043 mg/kg

Compound: CCCN1CCC[C@H]2c3c(O)cccc3CC[C@@H]21 [listing 2 of 2 here]
- ED50 [2]: 0.0005 mg/kg
- Control [14]: 140%

Compound: CCCN(CCC)C1(C)CCc2cccc(O)c2C1 (racemic)
- Ki [1]: 1130 nM
- ED50 [2]: > 0.05 mg/kg

Compound: Oc1cccc2c1C[C@H]1NCCC[C@@H]1C2
- Control (Rattus norvegicus [3]): 100.5%
- Control (Rattus norvegicus [4]): 101.7%
- Control (Rattus norvegicus [5]): 91.4%
- Control [6]: 84.4% and 89.8%
- Control (Rattus norvegicus [7]): 81.9%
- Control (Rattus norvegicus [8]): 79%
- Control (Rattus norvegicus [9]): 92.4%
- Control (Rattus norvegicus [10]): 84.2%
- Control (Rattus norvegicus [11]): 82.3%
- Control (Rattus norvegicus [12]): 96.5%
- Control (Rattus norvegicus [13]): 89.4%

Compound: CCCN(CCC)[C@H]1Cc2c(O)cccc2C[C@H]1C [listing 2 of 2 here]
- Ki [1]: 2020 nM

Compound: CCCN1CCC[C@H]2Cc3cccc(O)c3C[C@@H]21
- Ki [1]: > 10000 nM
